Reference: ChEMBL document CHEMBL1135477, “Antifungal agents. 10. New derivatives of 1-[(aryl)[4-aryl-1H-pyrrol-3-yl]methyl]-1H-imidazole, synthesis, anti-candida activity, and quantitative structure-analysis relationship studies” (J Med Chem, 2002)
≈ marks a conversion by molar mass, not a printed value.

Tested on: Candida
Experiment: Tested in vitro for antifungal activity against Candida species. at pH 5.8; range is from 1 to 64
Format: functional
Procedure, shortened: (§1)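 Liquid serial-dilution MIC against 3 freshly isolated clinical Candida strains (two C. glabrata, one C. krusei) in Sabouraud broth at pH 7.2 or 5.8. Inoculum was 10³/mL after 18 h pre-culture at 37 °C, read at 24 h, 37 °C. Range was 0.25–256 μg/mL. Endpoint was no visible growth versus a DMSO/water blank.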

SMILES | Range [µg/mL]
Cn1cc(-c2ccc(Cl)cc2)c([C@H](c2ccc(Cl)cc2Cl)n2ccnc2)c1 | 64

Tested on: Candida
Experiment: Tested In vitro for antifungal activity against Candida species. at pH 7.2; (range is from 4 to 32)
Format: functional
Procedure, shortened: as §1

SMILES | Range [µg/mL]
FC(F)(F)c1ccc(-c2c[nH]cc2[C@@H](c2ccc(Cl)cc2Cl)n2ccnc2)cc1 | 32

Tested on: Candida
Experiment: Tested in vitro for antifungal activity against Candida species. at pH 5.8 ( range is from 8 to 16)
Format: functional
Procedure, shortened: as §1

SMILES | Range [µg/mL]
FC(F)(F)c1ccc(-c2c[nH]cc2[C@@H](c2ccc(Cl)cc2Cl)n2ccnc2)cc1 | 16

Tested on: Candida albicans
Experiment: In vitro antifungal activity against 40 strains of Candida albicans at pH 5.8; (percent of resistant species at 256 ug/mL)
Format: functional
Procedure, shortened: (§2)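 Broth serial-dilution test in Sabouraud broth at pH 7.2 or 5.8, against 40 fresh clinical C. albicans isolates from hospitalized patients. Inocula were 10³/mL, pre-grown 18 h at 37 °C in Sabouraud dextrose broth. Compound from a DMSO/water stock was twofold-diluted over 0.25–256 µg/mL. Visible growth was read at 24 h, 37 °C.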

SMILES | Resistance [%]
Cn1cc(-c2ccc(Cl)cc2)c([C@H](c2ccc(Cl)cc2Cl)n2ccnc2)c1 | 0

Tested on: Candida albicans
Experiment: In vitro antifungal activity against 40 strains of Candida albicans at pH 7.2; minimum inhibitory concentration (range is from 1 to 32)
Format: functional
Procedure, shortened: (§3)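 Broth serial-dilution MIC against 40 clinical C. albicans isolates from hospitalized patients, grown in Sabouraud broth at pH 7.2 or 5.8. Cells were pre-grown 18 h at 37 °C, inoculated at 10³/mL, and read at 24 h, 37 °C. Doubling dilutions ran 0.25–256 μg/mL from a DMSO/water solution. MIC was the lowest concentration with no visible growth against a DMSO/water blank.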

SMILES | Range [µg/mL]
Cn1cc(-c2ccc(Cl)cc2)c([C@H](c2ccc(Cl)cc2Cl)n2ccnc2)c1 | 32

Tested on: Candida
Experiment: Tested In vitro for antifungal activity against Candida species. at pH 7.2; (percent of resistant species at 256 ug/mL)
Format: functional
Procedure, shortened: (§4)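 Broth serial-dilution test in Sabouraud broth at pH 7.2 or 5.8, against 3 fresh clinical non-albicans isolates (two C. glabrata, one C. krusei). Inocula were 10³/mL, pre-grown 18 h at 37 °C. Compound was twofold-diluted over 0.25–256 µg/mL and read at 24 h, 37 °C for visible growth.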

SMILES | Resistance [%]
CCn1cc(-c2ccc(Cl)cc2)c([C@H](c2ccc(Cl)cc2Cl)n2ccnc2)c1 | 0
FC(F)(F)c1ccc(-c2c[nH]cc2[C@@H](c2ccc(Cl)cc2Cl)n2ccnc2)cc1 | 0
Cn1cc(-c2ccc(Cl)cc2)c([C@H](c2ccc(Cl)cc2Cl)n2ccnc2)c1 | 0

Tested on: Candida albicans
Experiment: In vitro antifungal activity against 40 strains of Candida albicans at pH 5.8; value ranges from 0.5 to 4)
Format: functional
Procedure, shortened: as §3

SMILES | Range [µg/mL]
Cn1cc(-c2ccc(Cl)cc2)c([C@H](c2ccc(Cl)cc2Cl)n2ccnc2)c1 | 4

Molecular target: Lanosterol 14-alpha demethylase (Candida albicans (strain SC5314 / ATCC MYA-2876) (Yeast), UniProt P10613)
Experiment: Anticandida activity- (MIC90 compound) / (MIC90 bifonazole)
Format: functional

Sequence of Lanosterol 14-alpha demethylase (P10613 whole entry): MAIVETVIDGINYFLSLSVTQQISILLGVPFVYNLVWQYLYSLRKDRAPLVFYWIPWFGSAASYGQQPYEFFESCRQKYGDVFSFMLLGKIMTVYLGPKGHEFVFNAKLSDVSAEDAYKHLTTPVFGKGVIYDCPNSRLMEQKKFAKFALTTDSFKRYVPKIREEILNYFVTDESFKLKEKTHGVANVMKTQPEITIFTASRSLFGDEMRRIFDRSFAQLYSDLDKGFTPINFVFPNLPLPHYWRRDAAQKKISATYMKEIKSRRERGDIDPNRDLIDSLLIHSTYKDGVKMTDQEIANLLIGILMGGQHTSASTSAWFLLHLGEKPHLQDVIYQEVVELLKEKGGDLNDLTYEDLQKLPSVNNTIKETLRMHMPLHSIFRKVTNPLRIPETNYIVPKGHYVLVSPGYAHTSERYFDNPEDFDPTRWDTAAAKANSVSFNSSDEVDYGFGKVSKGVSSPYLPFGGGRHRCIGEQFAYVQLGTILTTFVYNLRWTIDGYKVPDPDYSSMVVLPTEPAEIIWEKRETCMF

SMILES | Ratio
COc1ccc([C@H]([C@@H](Cc2ccc(Cl)cc2Cl)c2ccc(OC)cc2)n2ccnc2)cc1 | 21
CCn1cc(-c2ccc(Cl)cc2)c([C@H](c2ccc(Cl)cc2Cl)n2ccnc2)c1 | 2.9
Clc1ccc(-c2c[nH]cc2[C@@H](c2ccccc2)n2ccnc2)cc1 | 0.46
Clc1ccc(-n2ccc([C@@H](c3ccccc3)n3ccnc3)c2)cc1 | 0.5
Clc1ccc(-c2cn(Cc3ccc(Cl)cc3Cl)cc2[C@@H](c2ccccc2)n2ccnc2)cc1 | 40
Fc1ccc([C@@H](c2ccn(-c3ccc(Cl)cc3)c2)n2ccnc2)cc1 | 1.8
CC[C@@H](c1ccc(Cl)cc1)[C@@H](c1ccc(OC)cc1)n1cnnc1 | 63
Cc1ccc([C@H](c2ccn(-c3ccccc3)c2)n2ccnc2)cc1 | 1
Cn1cc(-c2ccc(F)cc2)c([C@@H](c2ccccc2)n2ccnc2)c1 | 4
COc1ccc([C@H](Cc2ccc(N)cc2)n2ccnc2)cc1 | 2.1
O=[N+]([O-])c1ccc([C@@H](c2ccc(Cl)cc2)n2ccnc2)cc1 | 1
Cn1cc(-c2ccc(Cl)cc2)c([C@H](c2ccc(Cl)cc2Cl)n2ccnc2)c1 | 3

Tested on: Candida
Experiment: Tested In vitro for antifungal activity against Candida species. at pH 7.2; (range is from 8 to 16)
Format: functional
Procedure, shortened: as §1

SMILES | Range [µg/mL]
CCn1cc(-c2ccc(Cl)cc2)c([C@H](c2ccc(Cl)cc2Cl)n2ccnc2)c1 | 16

Tested on: Candida albicans
Experiment: IIn vitro antifungal activity against 40 strains of Candida albicans at pH 5.8; (percent of resistant species at 256 ug/mL)
Format: functional
Procedure, shortened: as §2

SMILES | Resistance [%]
CCn1cc(-c2ccc(Cl)cc2)c([C@H](c2ccc(Cl)cc2Cl)n2ccnc2)c1 | 0
FC(F)(F)c1ccc(-c2c[nH]cc2[C@@H](c2ccc(Cl)cc2Cl)n2ccnc2)cc1 | 0

Tested on: Candida albicans
Experiment: In vitro antifungal activity against 40 strains of Candida albicans at pH 7.2; minimum inhibitory concentration (range is from 4 to 64)
Format: functional
Procedure, shortened: as §3

SMILES | Range [µg/mL]
FC(F)(F)c1ccc(-c2c[nH]cc2[C@@H](c2ccc(Cl)cc2Cl)n2ccnc2)cc1 | 64

Tested on: Candida
Experiment: Tested In vitro for antifungal activity against Candida species. at pH 7.2; (range is from 4 to 16)
Format: functional
Procedure, shortened: as §1

SMILES | Range [µg/mL]
Cn1cc(-c2ccc(Cl)cc2)c([C@H](c2ccc(Cl)cc2Cl)n2ccnc2)c1 | 16

Tested on: Candida
Experiment: Tested in vitro for antifungal activity against Candida species. at pH 5.8 (percent of resistant species at 256 ug/mL)
Format: functional
Procedure, shortened: as §4

SMILES | Resistance [%]
CCn1cc(-c2ccc(Cl)cc2)c([C@H](c2ccc(Cl)cc2Cl)n2ccnc2)c1 | 0
Cn1cc(-c2ccc(Cl)cc2)c([C@H](c2ccc(Cl)cc2Cl)n2ccnc2)c1 | 0

Tested on: Candida albicans
Experiment: In vitro antifungal activity against 40 strains of Candida albicans at pH 7.2
Format: functional
Procedure, shortened: as §3

SMILES | MIC [µg/mL] | MIC50 [µg/mL] | MIC90 [µg/mL]
CCn1cc(-c2ccc(Cl)cc2)c([C@H](c2ccc(Cl)cc2Cl)n2ccnc2)c1 | 3.2 (≈ 7.43 µM) | 1 (≈ 2.32 µM) | 2 (≈ 4.64 µM)
FC(F)(F)c1ccc(-c2c[nH]cc2[C@@H](c2ccc(Cl)cc2Cl)n2ccnc2)cc1 | 7.63 (≈ 17.5 µM) | 4 (≈ 9.17 µM) | 8 (≈ 18.3 µM)
Cn1cc(-c2ccc(Cl)cc2)c([C@H](c2ccc(Cl)cc2Cl)n2ccnc2)c1 | 5.3 (≈ 12.7 µM) | 2 (≈ 4.8 µM) | 16 (≈ 38.4 µM)

Tested on: Candida albicans
Experiment: In vitro antifungal activity against 40 strains of Candida albicans at pH 5.8; (range is from 0.25 to 32)
Format: functional
Procedure, shortened: as §3

SMILES | Range [µg/mL]
CCn1cc(-c2ccc(Cl)cc2)c([C@H](c2ccc(Cl)cc2Cl)n2ccnc2)c1 | 32

Tested on: Candida
Experiment: In vitro antifungal activity against 40 strains at pH 5.8,(percent of resistant species at 256 ug/mL)
Format: functional
Procedure, shortened: as §2

SMILES | Resistance [%]
FC(F)(F)c1ccc(-c2c[nH]cc2[C@@H](c2ccc(Cl)cc2Cl)n2ccnc2)cc1 | 0

Tested on: Candida
Experiment: Tested in vitro for antifungal activity against Candida species. at pH 5.8; (range is from 4 to 8)
Format: functional
Procedure, shortened: as §1

SMILES | Range [µg/mL]
CCn1cc(-c2ccc(Cl)cc2)c([C@H](c2ccc(Cl)cc2Cl)n2ccnc2)c1 | 8

Tested on: Candida
Experiment: Tested In vitro for antifungal activity against Candida species. at pH 7.2
Format: functional
Procedure, shortened: as §1

SMILES | MIC [µg/mL] | MIC50 [µg/mL] | MIC90 [µg/mL]
CCn1cc(-c2ccc(Cl)cc2)c([C@H](c2ccc(Cl)cc2Cl)n2ccnc2)c1 | 13.3 (≈ 30.9 µM) | 16 (≈ 37.1 µM) | 16 (≈ 37.1 µM)
FC(F)(F)c1ccc(-c2c[nH]cc2[C@@H](c2ccc(Cl)cc2Cl)n2ccnc2)cc1 | 17.3 (≈ 39.7 µM) | 16 (≈ 36.7 µM) | 32 (≈ 73.4 µM)
Cn1cc(-c2ccc(Cl)cc2)c([C@H](c2ccc(Cl)cc2Cl)n2ccnc2)c1 | 6.1 (≈ 14.6 µM) | 16 (≈ 38.4 µM) | 32 (≈ 76.8 µM)

Tested on: Candida albicans
Experiment: In vitro antifungal activity against 40 strains of Candida albicans at pH 7.2; (percent of resistant species at 256 ug/mL)
Format: functional
Procedure, shortened: as §2

SMILES | Resistance [%]
CCn1cc(-c2ccc(Cl)cc2)c([C@H](c2ccc(Cl)cc2Cl)n2ccnc2)c1 | 0
FC(F)(F)c1ccc(-c2c[nH]cc2[C@@H](c2ccc(Cl)cc2Cl)n2ccnc2)cc1 | 0
Cn1cc(-c2ccc(Cl)cc2)c([C@H](c2ccc(Cl)cc2Cl)n2ccnc2)c1 | 0

Tested on: Candida albicans
Experiment: In vitro antifungal activity against 40 strains of Candida albicans at pH 5.8; (range is from 1 to 16)
Format: functional
Procedure, shortened: as §3

SMILES | Range [µg/mL]
FC(F)(F)c1ccc(-c2c[nH]cc2[C@@H](c2ccc(Cl)cc2Cl)n2ccnc2)cc1 | 16

Tested on: Candida
Experiment: Tested in vitro for antifungal activity against Candida species. at pH 5.8
Format: functional
Procedure, shortened: as §1

SMILES | MIC [µg/mL] | MIC50 [µg/mL] | MIC90 [µg/mL]
CCn1cc(-c2ccc(Cl)cc2)c([C@H](c2ccc(Cl)cc2Cl)n2ccnc2)c1 | 5.33 (≈ 12.4 µM) | 4 (≈ 9.29 µM) | 8 (≈ 18.6 µM)
FC(F)(F)c1ccc(-c2c[nH]cc2[C@@H](c2ccc(Cl)cc2Cl)n2ccnc2)cc1 | 16 (≈ 36.7 µM) | 16 (≈ 36.7 µM) | 16 (≈ 36.7 µM)
Cn1cc(-c2ccc(Cl)cc2)c([C@H](c2ccc(Cl)cc2Cl)n2ccnc2)c1 | 4.5 (≈ 10.8 µM) | 2 (≈ 4.8 µM) | 64 (≈ 154 µM)

Tested on: Candida albicans
Experiment: In vitro antifungal activity against 40 strains of Candida albicans at pH 5.8
Format: functional
Procedure, shortened: as §3

SMILES | MIC [µg/mL] | MIC50 [µg/mL] | MIC90 [µg/mL]
CCn1cc(-c2ccc(Cl)cc2)c([C@H](c2ccc(Cl)cc2Cl)n2ccnc2)c1 | 2.36 (≈ 5.48 µM) | 1 (≈ 2.32 µM) | 2 (≈ 4.64 µM)
FC(F)(F)c1ccc(-c2c[nH]cc2[C@@H](c2ccc(Cl)cc2Cl)n2ccnc2)cc1 | 4.8 (≈ 11 µM) | 4 (≈ 9.17 µM) | 8 (≈ 18.3 µM)
Cn1cc(-c2ccc(Cl)cc2)c([C@H](c2ccc(Cl)cc2Cl)n2ccnc2)c1 | 2.54 (≈ 6.09 µM) | 0.5 (≈ 1.2 µM) | 2 (≈ 4.8 µM)

Tested on: Candida albicans
Experiment: IIn vitro antifungal activity against 40 strains of Candida albicans at pH 7.2; minimum inhibitory concentration (range is from 0.5 to 16)
Format: functional
Procedure, shortened: as §3

SMILES | Range [µg/mL]
CCn1cc(-c2ccc(Cl)cc2)c([C@H](c2ccc(Cl)cc2Cl)n2ccnc2)c1 | 16
